Screens: PubChem, several laboratories
Hits are enriched below; roughly 1.8% of the tested compounds scored in any of these assays.
L929 necroptosis: blocks zVAD induced death of L929 cells; viability rescue, % at 10 µM; L929 zVAD necroptosis rescue, ATP luminescence, 24 h; with zVAD 60 µM; hit rate 0.38% among 220,000;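 active means activation, scaled between plate controls, above about 75%, limit read from the data; inactive means activation under that limit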
Dynein transport: blocks dynein driven cargo transport along microtubules; 3617.4 mouse cells, GR-EGFP nuclear translocation imaging; test concentration mostly 20 µM; stimulated with dexamethasone, 1 µM; hits give low values; z-score, hits read low; hit rate 0.47% among 220,000; AID 1381;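 active means plate z-score of nuclear minus cytoplasmic receptor signal below a set negative limit, without overly bright fluorescence or cell loss, cut at about -3.5 in these data, passing the limit was not always enough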;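 further: z-score of nuclear minus cytoplasmic ring GR-EGFP intensity difference per well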
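medium = tetracycline-free induction medium containing charcoal-stripped FBS | also added = 1.0 µM final dexamethasone stimulus | schedule = 48 h induction, 1 h compound, 30 min dex at 37 °C | technique = fixed, Hoechst-stained cells imaged at 10x for EGFP | measure = GR-EGFP nuclear translocation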
MDM2 E3 inh: Mdm2 E3 ligase (human) inhibition; hit rate 0.11% among 210,000; AID 1230; signal enhancement, % at 5 µM; cell-based MDM2 ubiquitination luciferase reporter, 2 h; 0 = plate control, 100 = twice control, blank-subtracted; Q00987;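 active means signal enhancement of 30% or more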;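 further: luminescence tracks abundance of the self-degrading MDM2-luciferase fusion protein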
Target sequence (Q00987 whole entry, looked up, the tested form may be a part): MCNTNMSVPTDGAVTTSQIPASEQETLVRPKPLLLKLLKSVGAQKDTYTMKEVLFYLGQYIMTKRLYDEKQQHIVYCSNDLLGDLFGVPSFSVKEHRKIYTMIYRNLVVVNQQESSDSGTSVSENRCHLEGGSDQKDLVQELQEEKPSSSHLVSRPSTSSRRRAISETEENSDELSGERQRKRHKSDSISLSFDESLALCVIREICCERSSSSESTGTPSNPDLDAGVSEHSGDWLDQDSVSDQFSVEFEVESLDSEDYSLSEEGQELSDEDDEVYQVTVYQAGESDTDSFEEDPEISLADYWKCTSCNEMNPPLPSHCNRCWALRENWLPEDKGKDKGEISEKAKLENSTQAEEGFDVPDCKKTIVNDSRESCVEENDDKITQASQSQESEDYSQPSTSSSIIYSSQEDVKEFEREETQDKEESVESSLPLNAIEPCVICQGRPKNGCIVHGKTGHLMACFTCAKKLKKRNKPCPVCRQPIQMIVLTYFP
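Assay system: stable mammalian line carrying autodegrading MDM2–luciferase fusion reporter; Input: 2000 cells in each well; Compound dosing: single-point 5 µM; Schedule: 2 h compound exposure at 37 °C; Signal: SteadyLite luciferase luminescence after 15 min room-temperature reagent incubation; Evaluation: % luminescence enhancement versus blank-corrected plate control mean; Benchmarks: plate controls and plate blanks.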
Autophagy mod: modulators of autophagy; MEF GFP-LC3 puncta imaging; test concentration mostly 10 µM; calls only at 10 µM (by protocol); hit rate 0.98% among 190,000; AID 463193;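 active means percentage of spot-positive cells more than 3 SD above its plate mean, without a fluorescence outlier flag or 80% toxicity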
TNF necrop inh: inhibitors of TNF-alpha induced necroptosis in Jurkat FADD-/- cells; Jurkat FADD-/- TNF necroptosis rescue, ATP luminescence, 24 h; 0 = TNF only, 100 = no-TNF cells; activation (protection from cell death), % at 10 µM; hit rate 0.068% among 220,000; AID 463075;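 active means activation, meaning protection from cell death, of at least 50% relative to plate controls; inactive means activation below 50%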;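 further: necroptosis triggered by 40 ng/mL TNF-alpha added together with compound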
Of the large screens only hits and unclear results are named; the others gave an inactive call.

CCOC(=O)C(C)Oc1c(C(=O)OC)sc2ncccc12 (stereo unspecified)	none
CCOC(=O)C1(Cc2cccc(OC)c2)CCN(Cc2ccc(C)s2)CC1	none
c1ccc2c(c1)Nc1nccnc1S2	L929 necroptosis 85
CCCCOc1ccccc1NC(=O)Cn1c(-c2nonc2N)nc2ccccc21	Autophagy mod active
COC(=O)c1cn(NC(=O)C2CCCO2)c(=O)c2ccccc12 (stereo unspecified)	Autophagy mod active
Cc1ccc(S(=O)(=O)n2nc(C)cc2C)cc1	none
Cc1ccc(-n2c(Cl)c(Cl)nc(Cl)c2=O)cc1	Dynein transport -4.1
COc1cc2c(O)c3c(c(-c4ccc5c(c4)OCO5)c2cc1OC)C(=O)OC3	Autophagy mod active
O=C(CCCc1nc2ccccc2s1)Nc1nccs1	none
Cc1cc(C)c(S(=O)(=O)c2ccccc2)c(N2CCOCC2)n1	none
Cc1ccnc2nc(C(=O)OCC(=O)c3c[nH]c4ccccc34)nn12	none (no result: Autophagy mod)
CN(C)C=Nc1nonc1-c1ncn[nH]1	Autophagy mod active
COc1cc(C2Nc3cccc4cccc(c34)N2)ccc1OC(C)=O	none
O=C(/C=C/c1ccccc1)CC(O)(c1ccccc1)C(F)(F)F (stereo unspecified)	none
COCCCN=C1NN=C(c2cc(C)n(Cc3ccccc3Cl)c2C)CS1	Autophagy mod active
Cc1ccc(CNCC(O)(c2ccccc2)c2ccc(Cl)cc2)cc1 (stereo unspecified)	Autophagy mod active
O=C1CCC/C(=N/Nc2ccc(Cl)cc2)C1	none
COc1ccc(-c2cc(C(F)(F)F)c(C#N)c(SCC(=O)Nc3ccccc3C#N)n2)cc1	Autophagy mod active
CCCCCC(=O)Nc1ccc2oc(-c3cncc(Br)c3)nc2c1	Autophagy mod active
CCOC(=O)N1CCN(Cc2cc(Cl)c3cccnc3c2O)CC1	none
CC(C)C(C)(C#N)NC(=O)CSc1nc(C2CCCCC2)n(-c2ccccc2)n1 (stereo unspecified)	none
CC1(C)CNC(=O)CC(C)(C)N1	none
COc1cc(C2Nc3cccc4cccc(c34)N2)cc(OC)c1O	Dynein transport -3.7, Autophagy mod active
O=C(CN1CCN(c2ncccn2)CC1)NCc1ccccc1	MDM2 E3 inh 103
Nc1ccccc1SSc1ccccc1N	none (no result: MDM2 E3 inh, Autophagy mod)
O=C(Nc1ccc(Cl)c(C(F)(F)F)c1)NC1CC2CCCC(C1)N2C1CC1 (stereo unspecified)	Autophagy mod active (no result: MDM2 E3 inh)
Cc1ccc(C(=O)N/N=C/c2ccc(-c3cccc(Cl)c3)o2)cn1	none (no result: Autophagy mod)
COc1c(/C=N/NC(=O)c2ccncc2)c(CCN(C)C(C)=O)cc2c1OCO2	none (no result: Autophagy mod)
COc1ccc(CCN2C(=O)c3cccc4c(C(=O)N5CCCCC5)ccc(c34)C2=O)cc1OC	Autophagy mod active
COc1ccc2oc(C(=O)c3ccccc3)c(NC(=O)CN3CCN(C)CC3)c2c1	Autophagy mod active
COc1cc(NC(=O)c2ccc(F)cc2)c(OC)cc1NC(=O)CN1CCOCC1	Autophagy mod active
CCn1cc(C(=O)N2CCc3ccccc3C2)c(=O)c2cc(S(=O)(=O)N3CCCCC3)ccc21	Autophagy mod active (no result: L929 necroptosis)
C/C(=N\NC(=O)c1cc(C(C)C)[nH]n1)c1ccco1	Autophagy mod active
Cc1sc2ncnc(N=Nc3c(O)[nH]c4ccccc34)c2c1C	none
C=CCNC(=S)NC(CC(=O)OC)c1ccc2c(c1)OCO2 (stereo unspecified)	none
O=C(COC(=O)Cc1c(Cl)cccc1Cl)NCC1CCCO1 (stereo unspecified)	none
O=C1c2ccccc2C(=O)N1c1ccc(-c2nc3ccccc3o2)cc1	Autophagy mod active
COc1cc2c(OC(C)=O)c3c(c(-c4ccc5c(c4)OCO5)c2cc1OC)C(=O)OC3	Autophagy mod active
CC(=O)c1ccc(Nc2cc(C)nc3c(C)cc(C)cc23)cc1	Autophagy mod active
CCOc1ccc(OCC(O)CNC2CCN(Cc3ccccc3)CC2)cc1 (stereo unspecified)	none
Cc1csc(NC(=O)c2cc3c(s2)CCCC3)n1	none
Cc1ccc2nc(C)c3c(c2c1)N(c1ccc(F)cc1)CC3	none (no result: Autophagy mod)
